Measured values from ChEMBL document CHEMBL1667773, “Synthesis and antifungal activity of furo[2,3-f]quinolin-5-ols” (2011).
≈ marks a conversion by molar mass, not a printed value.

Legend:
Candida tropicalis = test: Antifungal activity against Candida tropicalis KCCM 50662 after 1 day by twofold broth dilution method; type: functional; conditions: KCCM 50662, 24 h
Method in brief: (§1)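 Candida strains were tested by twofold serial broth dilution in modified Sabouraud dextrose broth at roughly 1 × 10⁵ cells/mL, held at 37 °C and read after one day. MIC was taken as the lowest agent concentration, against fluconazole and 5-fluorocytosine standards.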

Candida albicans = test: Antifungal activity against Candida albicans KCCM 50235 after 1 day by twofold broth dilution method; type: functional; conditions: KCCM 50235, 24 h; method in brief: as §1
Cryptococcus neoformans = test: Antifungal activity against Cryptococcus neoformans KCCM 50564 after 1 day by twofold broth dilution method; conditions: KCCM 50564, 24 h
Aspergillus flavus = test: Antifungal activity against Aspergillus flavus KCCM 11899 after 2 days by twofold broth dilution method; type: functional; conditions: KCCM 11899, 48 h
Method in brief: (§2)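 Twofold broth dilution in modified Sabouraud dextrose broth. Inoculum about 1 × 10⁵ cells/mL. Incubated at 37 °C and read after two days. MIC taken as the lowest concentration of agent tested, with fluconazole and 5-fluorocytosine as reference agents.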

Pichia kudriavzevii = test: Antifungal activity against Candida krusei KCCM 11655 after 1 day by twofold broth dilution method; type: functional; conditions: KCCM 11655, 24 h; method in brief: as §1
Aspergillus niger = test: Antifungal activity against Aspergillus niger KCTC 1231 after 2 days by twofold broth dilution method; type: functional; conditions: KCTC 1231, 48 h; method in brief: as §2

CCOC(=O)c1c(N)oc2c1c(Br)c(O)c1ncccc12
MIC (Candida tropicalis): 6.3 µg/mL (≈ 17.9 µM) | MIC (Candida albicans): 12.5 µg/mL (≈ 35.6 µM) | MIC (Cryptococcus neoformans): 25 µg/mL (≈ 71.2 µM) | MIC (Aspergillus flavus): 6.3 µg/mL (≈ 17.9 µM) | MIC (Pichia kudriavzevii): 6.3 µg/mL (≈ 17.9 µM) | MIC (Aspergillus niger): 6.3 µg/mL (≈ 17.9 µM)

CCOC(=O)c1c(N)oc2c1c(Cl)c(O)c1ncccc12
MIC (Candida tropicalis): 50 µg/mL (≈ 163 µM) | MIC (Candida albicans): > 50 µg/mL | MIC (Cryptococcus neoformans): 25 µg/mL (≈ 81.5 µM) | MIC (Aspergillus flavus): > 50 µg/mL | MIC (Pichia kudriavzevii): 6.3 µg/mL (≈ 20.5 µM) | MIC (Aspergillus niger): > 50 µg/mL

COC(=O)c1c(N)oc2c1c(Br)c(O)c1ncccc12
MIC (Candida tropicalis): 6.3 µg/mL (≈ 18.7 µM) | MIC (Candida albicans): 50 µg/mL (≈ 148 µM) | MIC (Cryptococcus neoformans): 12.5 µg/mL (≈ 37.1 µM) | MIC (Aspergillus flavus): 25 µg/mL (≈ 74.2 µM) | MIC (Pichia kudriavzevii): 25 µg/mL (≈ 74.2 µM) | MIC (Aspergillus niger): 25 µg/mL (≈ 74.2 µM)

COC(=O)c1c(N)oc2c1c(C)c(O)c1ncccc12
MIC (Candida tropicalis): 6.3 µg/mL (≈ 23.1 µM) | MIC (Candida albicans): 0.8 µg/mL (≈ 2.94 µM) | MIC (Cryptococcus neoformans): 25 µg/mL (≈ 91.8 µM) | MIC (Aspergillus flavus): 3.2 µg/mL (≈ 11.8 µM) | MIC (Pichia kudriavzevii): 25 µg/mL (≈ 91.8 µM) | MIC (Aspergillus niger): 12.5 µg/mL (≈ 45.9 µM)

CCOC(=O)c1c(N)oc2c1c(C)c(O)c1ncccc12
MIC (Candida tropicalis): 25 µg/mL (≈ 87.3 µM) | MIC (Candida albicans): 6.3 µg/mL (≈ 22 µM) | MIC (Cryptococcus neoformans): 12.5 µg/mL (≈ 43.7 µM) | MIC (Aspergillus flavus): 12.5 µg/mL (≈ 43.7 µM) | MIC (Pichia kudriavzevii): 25 µg/mL (≈ 87.3 µM) | MIC (Aspergillus niger): > 50 µg/mL

CCOC(=O)c1c(N)oc2c1c(Sc1cccc(F)c1)c(O)c1ncccc12
MIC (Candida tropicalis): 50 µg/mL (≈ 125 µM) | MIC (Candida albicans): 50 µg/mL (≈ 125 µM) | MIC (Cryptococcus neoformans): 50 µg/mL (≈ 125 µM) | MIC (Aspergillus flavus): 12.5 µg/mL (≈ 31.4 µM) | MIC (Pichia kudriavzevii): 50 µg/mL (≈ 125 µM) | MIC (Aspergillus niger): 25 µg/mL (≈ 62.7 µM)

CCOC(=O)c1c(N)oc2c1c(Sc1ccc(F)cc1)c(O)c1ncccc12
MIC (Candida tropicalis): 50 µg/mL (≈ 125 µM) | MIC (Candida albicans): 50 µg/mL (≈ 125 µM) | MIC (Cryptococcus neoformans): 50 µg/mL (≈ 125 µM) | MIC (Aspergillus flavus): 6.3 µg/mL (≈ 15.8 µM) | MIC (Pichia kudriavzevii): 50 µg/mL (≈ 125 µM) | MIC (Aspergillus niger): 50 µg/mL (≈ 125 µM)

CCOC(=O)c1c(N)oc2c1c(Sc1ccc(Br)cc1)c(O)c1ncccc12
MIC (Candida tropicalis): 0.8 µg/mL (≈ 1.74 µM) | MIC (Candida albicans): 1.6 µg/mL (≈ 3.48 µM) | MIC (Cryptococcus neoformans): 25 µg/mL (≈ 54.4 µM) | MIC (Aspergillus flavus): 0.8 µg/mL (≈ 1.74 µM) | MIC (Pichia kudriavzevii): 1.6 µg/mL (≈ 3.48 µM) | MIC (Aspergillus niger): 1.6 µg/mL (≈ 3.48 µM)

CCOC(=O)c1c(N)oc2c1c(Sc1ccc(Cl)cc1)c(O)c1ncccc12
MIC (Candida tropicalis): 0.8 µg/mL (≈ 1.93 µM) | MIC (Candida albicans): 0.8 µg/mL (≈ 1.93 µM) | MIC (Cryptococcus neoformans): 25 µg/mL (≈ 60.3 µM) | MIC (Aspergillus flavus): 3.2 µg/mL (≈ 7.71 µM) | MIC (Pichia kudriavzevii): 1.6 µg/mL (≈ 3.86 µM) | MIC (Aspergillus niger): 3.2 µg/mL (≈ 7.71 µM)

CCOC(=O)c1c(N)oc2c1c(Sc1ccccc1)c(O)c1ncccc12
MIC (Candida tropicalis): 1.6 µg/mL (≈ 4.21 µM) | MIC (Candida albicans): 3.2 µg/mL (≈ 8.41 µM) | MIC (Cryptococcus neoformans): 25 µg/mL (≈ 65.7 µM) | MIC (Aspergillus flavus): 3.2 µg/mL (≈ 8.41 µM) | MIC (Pichia kudriavzevii): 3.2 µg/mL (≈ 8.41 µM) | MIC (Aspergillus niger): 3.2 µg/mL (≈ 8.41 µM)

CCOC(=O)c1c(N)oc2c1c(Sc1ccc(F)c(F)c1)c(O)c1ncccc12
MIC (Candida tropicalis): 1.6 µg/mL (≈ 3.84 µM) | MIC (Candida albicans): 0.8 µg/mL (≈ 1.92 µM) | MIC (Cryptococcus neoformans): 50 µg/mL (≈ 120 µM) | MIC (Aspergillus flavus): 1.6 µg/mL (≈ 3.84 µM) | MIC (Pichia kudriavzevii): 1.6 µg/mL (≈ 3.84 µM) | MIC (Aspergillus niger): 1.6 µg/mL (≈ 3.84 µM)

CCOC(=O)c1c(N)oc2c1c(Sc1cccc(C)c1)c(O)c1ncccc12
MIC (Candida tropicalis): 25 µg/mL (≈ 63.4 µM) | MIC (Candida albicans): 12.5 µg/mL (≈ 31.7 µM) | MIC (Cryptococcus neoformans): 3.2 µg/mL (≈ 8.11 µM) | MIC (Aspergillus flavus): 12.5 µg/mL (≈ 31.7 µM) | MIC (Pichia kudriavzevii): 25 µg/mL (≈ 63.4 µM) | MIC (Aspergillus niger): 25 µg/mL (≈ 63.4 µM)

CCOC(=O)c1c(N)oc2c1c(Sc1ccc(C)c(C)c1)c(O)c1ncccc12
MIC (Candida tropicalis): 12.5 µg/mL (≈ 30.6 µM) | MIC (Candida albicans): 25 µg/mL (≈ 61.2 µM) | MIC (Cryptococcus neoformans): 12.5 µg/mL (≈ 30.6 µM) | MIC (Aspergillus flavus): 6.3 µg/mL (≈ 15.4 µM) | MIC (Pichia kudriavzevii): 25 µg/mL (≈ 61.2 µM) | MIC (Aspergillus niger): 12.5 µg/mL (≈ 30.6 µM)

CCOC(=O)c1c(N)oc2c1c(Sc1ccc(O)cc1)c(O)c1ncccc12
MIC (Candida tropicalis): 6.3 µg/mL (≈ 15.9 µM) | MIC (Candida albicans): 12.5 µg/mL (≈ 31.5 µM) | MIC (Cryptococcus neoformans): 12.5 µg/mL (≈ 31.5 µM) | MIC (Aspergillus flavus): 25 µg/mL (≈ 63.1 µM) | MIC (Pichia kudriavzevii): 25 µg/mL (≈ 63.1 µM) | MIC (Aspergillus niger): 3.2 µg/mL (≈ 8.07 µM)

CCOC(=O)c1c(N)oc2c1c(Sc1ccc(OC)cc1)c(O)c1ncccc12
MIC (Candida tropicalis): 6.3 µg/mL (≈ 15.3 µM) | MIC (Candida albicans): 6.3 µg/mL (≈ 15.3 µM) | MIC (Cryptococcus neoformans): 25 µg/mL (≈ 60.9 µM) | MIC (Aspergillus flavus): 12.5 µg/mL (≈ 30.5 µM) | MIC (Pichia kudriavzevii): 6.3 µg/mL (≈ 15.3 µM) | MIC (Aspergillus niger): 3.2 µg/mL (≈ 7.8 µM)

CCOC(=O)c1c(N)oc2c1c(Sc1ccc(C)cc1)c(O)c1ncccc12
MIC (Candida tropicalis): 12.5 µg/mL (≈ 31.7 µM) | MIC (Candida albicans): 6.3 µg/mL (≈ 16 µM) | MIC (Cryptococcus neoformans): 12.5 µg/mL (≈ 31.7 µM) | MIC (Aspergillus flavus): 50 µg/mL (≈ 127 µM) | MIC (Pichia kudriavzevii): 50 µg/mL (≈ 127 µM) | MIC (Aspergillus niger): 3.2 µg/mL (≈ 8.11 µM)

CCOC(=O)c1c(N)oc2c1c(Sc1cccc(Cl)c1)c(O)c1ncccc12
MIC (Candida tropicalis): 12.5 µg/mL (≈ 30.1 µM) | MIC (Candida albicans): 6.3 µg/mL (≈ 15.2 µM) | MIC (Cryptococcus neoformans): 1.6 µg/mL (≈ 3.86 µM) | MIC (Aspergillus flavus): 12.5 µg/mL (≈ 30.1 µM) | MIC (Pichia kudriavzevii): 6.3 µg/mL (≈ 15.2 µM) | MIC (Aspergillus niger): 3.2 µg/mL (≈ 7.71 µM)

CCOC(=O)c1c(N)oc2c1c(SC)c(O)c1ncccc12
MIC (Candida tropicalis): 12.5 µg/mL (≈ 39.3 µM) | MIC (Candida albicans): 12.5 µg/mL (≈ 39.3 µM) | MIC (Cryptococcus neoformans): 6.3 µg/mL (≈ 19.8 µM) | MIC (Aspergillus flavus): 50 µg/mL (≈ 157 µM) | MIC (Pichia kudriavzevii): 50 µg/mL (≈ 157 µM) | MIC (Aspergillus niger): 50 µg/mL (≈ 157 µM)

CCOC(=O)c1c(N)oc2c1c(SCC)c(O)c1ncccc12
MIC (Candida tropicalis): 25 µg/mL (≈ 75.2 µM) | MIC (Candida albicans): 50 µg/mL (≈ 150 µM) | MIC (Cryptococcus neoformans): > 50 µg/mL | MIC (Aspergillus flavus): 6.3 µg/mL (≈ 19 µM) | MIC (Pichia kudriavzevii): > 50 µg/mL | MIC (Aspergillus niger): 25 µg/mL (≈ 75.2 µM)

Cc1ccc2cccnc2c1[N+](=O)[O-]
MIC (Candida tropicalis): > 50 µg/mL | MIC (Candida albicans): > 50 µg/mL | MIC (Cryptococcus neoformans): 50 µg/mL (≈ 266 µM) | MIC (Aspergillus flavus): > 50 µg/mL | MIC (Pichia kudriavzevii): > 50 µg/mL | MIC (Aspergillus niger): > 50 µg/mL

Nc1ccc(O)c2ncccc12
MIC (Candida tropicalis): 50 µg/mL (≈ 312 µM) | MIC (Candida albicans): 50 µg/mL (≈ 312 µM) | MIC (Cryptococcus neoformans): > 50 µg/mL | MIC (Aspergillus flavus): > 50 µg/mL | MIC (Pichia kudriavzevii): > 50 µg/mL | MIC (Aspergillus niger): 50 µg/mL (≈ 312 µM)

OC(Cn1cncn1)(Cn1cncn1)c1ccc(F)cc1F [FLUCONAZOLE]
MIC (Candida tropicalis): 6.3 µg/mL (≈ 20.6 µM) | MIC (Candida albicans): 50 µg/mL (≈ 163 µM) | MIC (Cryptococcus neoformans): 6.3 µg/mL (≈ 20.6 µM) | MIC (Aspergillus flavus): 25 µg/mL (≈ 81.6 µM) | MIC (Pichia kudriavzevii): 12.5 µg/mL (≈ 40.8 µM) | MIC (Aspergillus niger): 12.5 µg/mL (≈ 40.8 µM)

Nc1nc(=O)[nH]cc1F [FLUCYTOSINE]
MIC (Candida tropicalis): 3.2 µg/mL (≈ 24.8 µM) | MIC (Candida albicans): 3.2 µg/mL (≈ 24.8 µM) | MIC (Cryptococcus neoformans): 6.3 µg/mL (≈ 48.8 µM) | MIC (Aspergillus flavus): 1.6 µg/mL (≈ 12.4 µM) | MIC (Pichia kudriavzevii): 3.2 µg/mL (≈ 24.8 µM) | MIC (Aspergillus niger): 3.2 µg/mL (≈ 24.8 µM)
